# Legend:
# [1] = test system: Staphylococcus haemolyticus; experiment: In vitro minimum inhibitory concentration against Staphylococcus hemolyticus 602 cell line; format: functional; details: strain 602
# Streptococcus pneumoniae = experiment: In vitro minimum inhibitory concentration against Streptococcus pneumoniae UC41; format: functional
# Streptococcus pyogenes [2] = experiment: Subcutaneously administration into mice infected with Streptococcus pyogenes C 203; format: functional; details: sc
# Method in brief: (§1)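 Mice (five per treatment group, five groups) infected intraperitoneally with about 10⁵ cells of Strep. pyogenes C 203, about 100× the LD50. ED50 (mg/kg) was calculated from the percentage of mice surviving at each dose on day 7.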
# [3] = test system: Staphylococcus epidermidis; experiment: In vitro minimum inhibitory concentration against Staphylococcus epidermis ATCC 12228; format: functional
# Staphylococcus aureus [4] = experiment: In vitro minimum inhibitory concentration of compound against Staphylococcus aureus Tour; format: organism-based
# Streptococcus pyogenes [5] = experiment: In vivo effective dose given perorally to mice infected with Streptococcus pyogenes C 203; format: functional; details: po; method in brief: as §1
# Enterococcus faecalis = experiment: In vitro minimum inhibitory concentration against Streptococcus faecalis ATCC 7080; format: functional
# Streptococcus pyogenes [6] = experiment: In vitro minimum inhibitory concentration against Streptococcus pyogenes C 203; format: functional
# Staphylococcus sp. [7] = experiment: 50 percent Minimum inhibitory concentration of compound against 16 different strains of staphylococcus species; format: functional
# Method in brief: (§2)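 Agar dilution on Iso-Sensitest agar against clinical coagulase-negative staphylococcal isolates, including methicillin-resistant strains. Final inoculum about 10⁴ cfu/mL.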
# [8] = test system: Staphylococcus epidermidis; experiment: 90 percent Minimum inhibitory concentration of compound against 12 strains of Staphylococcus epidermidis; format: functional; method in brief: as §2
# [9] = test system: Staphylococcus haemolyticus; experiment: 50 percent Minimum inhibitory concentration of compound against 8 strains of Staphylococcus hemolyticus; format: functional; method in brief: as §2
# [10] = test system: Staphylococcus haemolyticus; experiment: Minimum inhibitory concentration of compound against 8 strains of Staphylococcus hemolyticus; format: functional; method in brief: as §2
# [11] = test system: Staphylococcus epidermidis; experiment: 50 percent Minimum inhibitory concentration of compound against 12 strains of Staphylococcus epidermidis; format: functional; method in brief: as §2
# [12] = test system: Staphylococcus epidermidis; experiment: Minimum inhibitory concentration of compound against 12 strains of Staphylococcus epidermidis; format: functional; method in brief: as §2
# Staphylococcus sp. [13] = experiment: Minimum inhibitory concentration of compound against 16 different strains of staphylococcus species; format: functional; method in brief: as §2
# [14] = test system: Staphylococcus haemolyticus; experiment: 90 percent Minimum inhibitory concentration of compound against 8 strains of Staphylococcus hemolyticus; format: functional; method in brief: as §2
# Staphylococcus aureus [15] = experiment: In vitro minimum inhibitory concentration against Staphylococcus aureus Tour; format: functional
# Staphylococcus sp. [16] = experiment: 90 percent Minimum inhibitory concentration of compound against 16 different strains of staphylococcus species; format: functional; method in brief: as §2
# [17] = test system: Ac2-L-Lys-D-Ala-D-Ala peptide; experiment: Association constant with Ac2-L-Lys-D-Ala-D-Ala
# Method in brief: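 UV difference spectroscopy at 24 ± 2 °C in 4-cm unthermostated cells. Antibiotic was at 30 μM in 10% MeOH in sodium phosphate buffer, pH 9, and titrated with Ac2-L-Lys-D-Ala-D-Ala. ΔA was monitored at 294 nm. Ka was taken from the slope of a Scatchard plot.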
# Bacteria = experiment: Minimum inhibitory concentration of compound against Gram negative bacteria; format: functional
SMILES,MIC (Streptococcus pneumoniae),MIC [3],MIC (Staphylococcus aureus [4]),MIC (Enterococcus faecalis),MIC (Streptococcus pyogenes [6]),MIC50 (Staphylococcus sp. [7]),MIC90 [8],MIC50 [11],MIC [12],MIC (Staphylococcus sp. [13]),MIC (Staphylococcus aureus [15]),MIC90 (Staphylococcus sp. [16]),Ka [17],MIC (Bacteria),MIC [1],ED50 (Streptococcus pyogenes [2]),ED50 (Streptococcus pyogenes [5]),MIC50 [9],MIC [10],MIC90 [14]
CC(=O)N[C@@H]1[C@H](O[C@@H]2c3ccc(c(Cl)c3)Oc3cc4cc(c3O[C@@H]3O[C@@H](CO)[C@@H](O)[C@H](O)[C@@H]3NC(=O)CCCCCCC(C)C)Oc3ccc(cc3Cl)C[C@H]3NC(=O)[C@H](N)c5ccc(O)c(c5)Oc5cc(O)cc(c5)[C@H](NC3=O)C(=O)N[C@H]4C(=O)N[C@H]3C(=O)N[C@@H]2C(=O)N[C@H](C(=O)NC2CCN(Cc4ccccc4)CC2)c2cc(O)cc(O[C@H]4O[C@H](CO)[C@@H](O)[C@@H](O)[C@@H]4O)c2-c2cc3ccc2O)O[C@@H](CO)[C@@H](O)[C@@H]1O,0.06 µg/mL,0.12 µg/mL,0.12 µg/mL,0.12 µg/mL,0.06 µg/mL,–,–,–,–,–,–,–,–,–,4 µg/mL,0.08 mg/kg,> 300 mg/kg,–,–,–
CC(=O)N[C@@H]1[C@H](O[C@@H]2c3ccc(c(Cl)c3)Oc3cc4cc(c3O)Oc3ccc(cc3Cl)C[C@H]3NC(=O)[C@H](N)c5ccc(O)c(c5)Oc5cc(O)cc(c5)[C@H](NC3=O)C(=O)N[C@H]4C(=O)N[C@H]3C(=O)N[C@@H]2C(=O)N[C@H](C(=O)N2CCN(C)CC2)c2cc(O)cc(O[C@H]4O[C@H](CO)[C@@H](O)[C@@H](O)[C@@H]4O)c2-c2cc3ccc2O)O[C@@H](CO)[C@@H](O)[C@@H]1O,1 µg/mL,0.12 µg/mL,–,2 µg/mL,0.5 µg/mL,–,–,–,–,–,0.25 µg/mL,–,100000 M⁻¹,> 128 µg/mL,–,0.95 mg/kg,–,–,–,–

# More lines, in order of falling MIC (Streptococcus pneumoniae), values ahead:
MIC (Streptococcus pneumoniae),MIC [3],MIC (Staphylococcus aureus [4]),MIC (Enterococcus faecalis),MIC (Streptococcus pyogenes [6]),MIC50 (Staphylococcus sp. [7]),MIC90 [8],MIC50 [11],MIC [12],MIC (Staphylococcus sp. [13]),MIC (Staphylococcus aureus [15]),MIC90 (Staphylococcus sp. [16]),Ka [17],MIC (Bacteria),SMILES,MIC [1],ED50 (Streptococcus pyogenes [2]),ED50 (Streptococcus pyogenes [5]),MIC50 [9],MIC [10],MIC90 [14]
0.5 µg/mL,0.12 µg/mL,–,2 µg/mL,0.5 µg/mL,–,–,–,–,–,0.5 µg/mL,–,120000 M⁻¹,> 128 µg/mL,CC(=O)N[C@@H]1[C@H](O[C@@H]2c3ccc(c(Cl)c3)Oc3cc4cc(c3O)Oc3ccc(cc3Cl)C[C@H]3NC(=O)[C@H](N)c5ccc(O)c(c5)Oc5cc(O)cc(c5)[C@H](NC3=O)C(=O)N[C@H]4C(=O)N[C@H]3C(=O)N[C@@H]2C(=O)N[C@H](C(=O)N2CCSCC2)c2cc(O)cc(O[C@H]4O[C@H](CO)[C@@H](O)[C@@H](O)[C@@H]4O)c2-c2cc3ccc2O)O[C@@H](CO)[C@@H](O)[C@@H]1O,–,1.6 mg/kg,–,–,–,–
0.06 µg/mL,0.06 µg/mL,–,0.12 µg/mL,0.06 µg/mL,0.5 µg/mL,1 µg/mL,0.25 µg/mL,0.125 µg/mL,0.25 µg/mL,0.12 µg/mL,1 µg/mL,–,–,CC(=O)N[C@@H]1[C@H](O[C@@H]2c3ccc(c(Cl)c3)Oc3cc4cc(c3O[C@@H]3O[C@@H](CO)[C@@H](O)[C@H](O)[C@@H]3NC(=O)CCCCCCC(C)C)Oc3ccc(cc3Cl)C[C@H]3NC(=O)[C@H](N)c5ccc(O)c(c5)Oc5cc(O)cc(c5)[C@H](NC3=O)C(=O)N[C@H]4C(=O)N[C@H]3C(=O)N[C@@H]2C(=O)N[C@H](C(=O)NCCCN(C)C)c2cc(O)cc(O[C@H]4O[C@H](CO)[C@@H](O)[C@@H](O)[C@@H]4O)c2-c2cc3ccc2O)O[C@@H](CO)[C@@H](O)[C@@H]1O,0.12 µg/mL,0.05 mg/kg,70.7 mg/kg,1 µg/mL,1 µg/mL,2 µg/mL
0.06 µg/mL,0.25 µg/mL,–,0.12 µg/mL,0.06 µg/mL,1 µg/mL,2 µg/mL,0.5 µg/mL,0.25 µg/mL,0.25 µg/mL,0.12 µg/mL,4 µg/mL,–,–,CCCCC/C=C/CCC(=O)N[C@@H]1[C@H](Oc2c3cc4cc2Oc2ccc(cc2Cl)[C@@H](O[C@@H]2O[C@@H](CO)[C@@H](O)[C@H](O)[C@@H]2NC(C)=O)[C@@H]2NC(=O)[C@H](NC(=O)[C@@H]4NC(=O)[C@H]4NC(=O)[C@@H](Cc5ccc(c(Cl)c5)O3)NC(=O)[C@H](N)c3ccc(O)c(c3)Oc3cc(O)cc4c3)c3ccc(O)c(c3)-c3c(O[C@H]4O[C@H](CO)[C@@H](O)[C@@H](O)[C@@H]4O)cc(O)cc3[C@@H](C(=O)O)NC2=O)O[C@@H](CO)[C@@H](O)[C@@H]1O,4 µg/mL,0.12 mg/kg,170 mg/kg,16 µg/mL,2 µg/mL,32 µg/mL
